What was measured:
[1] = Antiradiation evaluation test was carried out in mice and lethal dose for antiradiation effect at 800 rads was evaluated by the x-ray.; type: ADME, organism-based; settings: mouse, in vivo
[2] = system: Mus musculus; test: Antiradiation evaluation test was carried out in mice and percent of survival of animals after 30-day was determined at lowest dose of 340 mg/kg required for the highest survival rate.; type: functional; settings: 720 h
[3] = organism: Mus musculus; test: Antiradiation evaluation test was carried out in mice and mean survival time(MST) for mice that died over a 30 day period was determined.; type: functional
How it was run: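 Mice (strain "H", both sexes, 23-25 g, 20 per group) were given the drug as a methylcellulose/Tween-80 suspension and exposed to 800-rad X-rays at 96 rads/min alongside untreated controls. The value is the mean survival time of the mice that died within the 30-day observation period.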

[4] = system: Mus musculus; test: Antiradiation evaluation test was carried out in mice and percent of survival of animals after 30-day was determined at lowest dose of 210 mg/kg required for the highest survival rate.; type: functional; settings: 720 h
[5] = system: Mus musculus; test: Antiradiation evaluation test was carried out in mice and percent of survival of animals after 30-day was determined at lowest dose of 250 mg/kg required for the highest survival rate.; type: functional; settings: 720 h
[6] = system: Mus musculus; test: Antiradiation evaluation test was carried out in mice and percent of survival of animals after 30-day was determined at lowest dose of 150 mg/kg required for the highest survival rate.; type: functional; settings: 720 h
[7] = system: Mus musculus; test: Antiradiation evaluation test was carried out in mice and percent of survival of animals after 30-day was determined at lowest dose of 280 mg/kg required for the highest survival rate.; type: functional; settings: 720 h
[8] = system: Mus musculus; test: Antiradiation evaluation test was carried out in mice and percent of survival of animals after 30-day was determined at lowest dose of 360 mg/kg required for the highest survival rate.; type: functional; settings: 720 h
[9] = system: Mus musculus; test: Antiradiation evaluation test was carried out in mice and percent of survival of animals after 30-day was determined at lowest dose of 125 mg/kg required for the highest survival rate.; type: functional; settings: 720 h

SMILES | LD50 [1] [mg/kg] | MST [3] [days] | survival at 150 mg/kg [6] [%] | also measured
CCN(CC)C(=S)SC/C(=N\c1ccc(OC)cc1)Nc1ccc(OC)cc1 | 1370 | 14.3 | – | survival at 340 mg/kg [2]: 60%
CCOc1ccc(N/C(CSC(=S)N(CC)CC)=N/c2ccc(C)cc2)cc1 | 850 | 10.5 | – | survival at 210 mg/kg [4]: 25%
CCN(CC)C(=S)SC/C(=N\c1ccc(C)cc1)Nc1ccc(OC)cc1 | 970 | 9.8 | – | survival at 250 mg/kg [5]: 40%
CCN(CC)C(=S)SC/C(=N\c1ccccc1)Nc1ccccc1 | 840 | 8.1 | 5 | –
CCN(CC)C(=S)SC/C(=N\c1ccc(C)cc1)Nc1ccc(C)cc1 | 970 | 6.1 | – | survival at 210 mg/kg [4]: 0%
CCOc1ccc(N/C(CSC(=S)N(CC)CC)=N/c2ccc(OC)cc2)cc1 | 1270 | 13.5 | – | survival at 280 mg/kg [7]: 60%
CCOc1ccc(/N=C(\CSC(=S)N(CC)CC)Nc2ccc(OCC)cc2)cc1 | 1240 | 13.5 | – | survival at 360 mg/kg [8]: 70%
CCOc1ccc(N/C(CSC(=S)N(CC)CC)=N/c2ccccc2)cc1 | 800 | 9.1 | 35 | –
CCN(CC)C(=S)SC/C(=N\c1ccccc1)Nc1ccc(OC)cc1 | 780 | 10.8 | 10 | –
CCN(CC)C(=S)SC/C(=N\c1ccccc1)Nc1ccc(C)cc1 | 720 | 9.6 | – | survival at 125 mg/kg [9]: 10%

Source: ChEMBL document CHEMBL1123723, “S-[(N,N'-diarylamidino)methyl] diethyldithiocarbamates and related amides as potential radioprotectants” (J Med Chem, 1987)
